MrgX1 antag: antagonists of human MrgX1 receptor; Q96LB2; MRGX1-HEK293 calcium flux, Fluo-4, BAM8-22 antagonism; active compounds read low; B-score at 10 µM; 310,000 compounds, 1.3% hits; AID 588676;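 active = calcium-response B-score plate-corrected more than 3 library SD below zero, starting fluorescence within 5 deviations, no agonist response on first addition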;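 note: peak minus trough fluorescence over baseline after final BAM8-22 challenge near maximal dose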
Target sequence (Q96LB2 whole entry, looked up): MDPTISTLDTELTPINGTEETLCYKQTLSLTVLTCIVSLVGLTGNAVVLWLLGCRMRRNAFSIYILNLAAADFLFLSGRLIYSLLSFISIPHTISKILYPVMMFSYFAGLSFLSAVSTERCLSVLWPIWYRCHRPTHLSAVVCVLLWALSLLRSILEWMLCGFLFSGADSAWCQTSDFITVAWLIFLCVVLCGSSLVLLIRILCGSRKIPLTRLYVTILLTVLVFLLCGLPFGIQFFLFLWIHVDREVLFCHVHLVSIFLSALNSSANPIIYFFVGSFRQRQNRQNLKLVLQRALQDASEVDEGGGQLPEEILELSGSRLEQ
RGS4 pot: RGS4 potentiation or activation | 310,000 compounds, 0.92% hits | B-score at 10 µM | HEK293 M3R/inducible RGS4, carbachol calcium flux Fluo4; active compounds read low;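 active = B-score of the integrated calcium signal more than 4 SD below the library mean, with starting fluorescence not abnormally high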;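 note: negative B-score means reduced calcium response which marks RGS4 activation or potentiation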
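Detection: kinetic calcium fluorescence imaging with Fluo4-AM dye, 2 µM / Material: HEK293 cells with stable M3R and inducible RGS4 / Schedule: recording 10 s baseline at 1 Hz, 100 s post-agonist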
RGS4 block: inhibitors of human RGS4 | AID 463165 | HEK293 M3R/RGS4 inducible, Fluo-4 calcium flux; active compounds read high; triggered by carbachol at its EC20 | B-score at 10 µM | 310,000 compounds, 0.45% hits | P49798;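 active = B-score, a plate-corrected calcium signal, over three deviations above library mean, with baseline fluorescence within five deviations of library mean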;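 note: RGS4 expression induced by doxycycline in cells with stable M3 receptor; B-score is computed from the integrated fluorescence ratio over baseline after carbachol; higher B-score means a larger calcium signal and so more RGS4 inhibition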
Target sequence (P49798 whole entry, looked up): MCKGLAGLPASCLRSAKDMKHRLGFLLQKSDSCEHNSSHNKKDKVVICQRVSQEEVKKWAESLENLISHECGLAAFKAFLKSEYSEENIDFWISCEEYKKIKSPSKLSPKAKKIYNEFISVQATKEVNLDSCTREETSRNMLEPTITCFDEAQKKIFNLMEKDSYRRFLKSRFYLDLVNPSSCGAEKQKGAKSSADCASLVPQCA
MrgX1 allo act: allosterically activates human MrgX1 receptor signaling; Q96LB2; MrgX1-HEK293, Fluo-4 calcium flux, FDSS; active compounds read high; B-score at 10 µM; 310,000 compounds, 0.63% hits; AID 588675;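 active = plate-corrected calcium response at least 3 library SD above typical, normal starting fluorescence, not activating the receptor alone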;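 note: compound read alongside a low EC10 to EC30 dose of BAM8-22 agonist; peak minus trough fluorescence over baseline measured at the second addition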
MrgX1 agonist: activates human MrgX1 receptor signaling; MrgX1-HEK293 cells, Fluo-4 calcium fluorescence, agonist mode; active compounds read high; Q96LB2; AID 588627; 310,000 compounds, 0.44% hits; B-score at 10 µM;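 active = calcium response B-score plate-corrected fluorescence ratio at least 3 library SD, with starting fluorescence B-score inside 5 SD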
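System: HEK293 cells stably expressing human MrgX1 receptor; Dosing: test compound in the initial addition of three; Schedule: overnight plating, then 30 min 37 °C plus 30 min room-temperature dye loading; Detection: kinetic calcium dye fluorescence, Fluo-4 NW; Controls: per-plate positive and negative controls for Z′ factor.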
Each line names hits and unclear results; the compound was inactive in the other large screens. A selection: hits, their analogues and other compounds. The true share with any hit is near 3.5%.

CC(C)(C)C(=O)NC(=S)NNC(=O)c1ccc(-c2ccccc2)cc1	RGS4 pot -7.5, MrgX1 agonist 179
Cc1ccc(OCC(=O)NNC(=O)C2CCN(c3ncnc4sc(C)c(C)c34)CC2)cc1	none
Oc1cc2c(c(Cl)c1O)CCNCC2c1ccccc1 (stereo unspecified)	none
CC(NC(=O)/C=C/c1ccco1)c1nc2ccccc2n1Cc1ccccc1F (stereo unspecified)	MrgX1 antag -5.3
Cc1ccc2c(c1)[nH]c1c(N3CCN(Cc4ccccc4)CC3)ncnc12	none
O=C(NCCCN1CCCC1)c1ccc2c(c1)N(Cc1cccc(Cl)c1)C(=O)c1ccccc1S2=O (stereo unspecified)	none
O=C(COc1ccc(S(=O)(=O)NC2CCCCC2)cc1)NCc1cccnc1	none
Cc1cc(CNC(=O)C2(C(F)(F)F)C/C(=C\Cc3ccccc3)CCCO2)nn1C (stereo unspecified)	none
COc1cccc(/C=N/NC(=O)c2oc3nc(-c4ccccc4)cc(-c4ccco4)c3c2N)c1	MrgX1 antag -4.7
Cc1ccc(-c2csc(NC(=O)c3cc([N+](=O)[O-])ccc3N3CCOCC3)n2)cc1	none
CCCc1ccc(OCc2ccc(C(=O)NN)o2)c(OC)c1	MrgX1 antag -5.3
N#CCCN(Cc1cccnc1)S(=O)(=O)c1ccc(S(=O)(=O)NC2CCCCC2)cc1	MrgX1 antag -5.6
CC1=NN(C(N)=S)C(=O)C1N=Nc1ccccc1C(=O)O (stereo unspecified)	none
CN(C)S(=O)(=O)c1cccc(-c2nn(-c3ccccc3)cc2/C=C2\SC(=S)NC2=O)c1	MrgX1 allo act 17 (no result: RGS4 pot, RGS4 block)
N#C/C(=C\c1ccc(Sc2nc3ccccc3[nH]2)o1)c1ccccc1	MrgX1 antag -4.8
O=C(O)COc1ccc(Br)cc1CP(=O)(c1ccccc1)c1ccccc1	none
CC1CCCCN1CCNC(=O)c1ccc2c(c1)N(Cc1cccc(Cl)c1)C(=O)c1ccccc1S2=O (stereo unspecified)	RGS4 pot -8.2
CC(C)C[C@H](NC(=O)c1[nH]cnc1C(=O)Nc1ccc(CNC(=O)OC(C)(C)C)cc1)C(=O)OC(C)(C)C	RGS4 pot -7
CCn1ccnc1[C@@H]1C[C@H]2CN(c3ccccc3OC)C(=O)[C@]23CCCN13	none
CCC(C)(C)NC(=O)/C=C/c1cnc2ccccc2n1	MrgX1 antag -4.7
COc1ccc(NC(=O)Cn2c(=O)cnc3ccccc32)cc1S(=O)(=O)N1CCCCC1	none
CC(C)CCN(C(=S)Nc1cccc(F)c1)C(C)c1cccs1 (stereo unspecified)	MrgX1 allo act 10
COC(=O)c1ccccc1S(=O)(=O)N1CCC(C(=O)OCc2ccc([N+](=O)[O-])cc2)CC1	none
Brc1ccccc1/C=N/Nc1ccc2ccccc2n1	MrgX1 allo act 11
CC(Sc1nnc2c(n1)[nH]c1ccccc12)C(=O)N(C)C1CCCCC1 (stereo unspecified)	MrgX1 antag -7.2
CC(/C=N/n1c(-c2ccco2)n[nH]c1=S)=C\c1ccco1	MrgX1 antag -5.9
CCCC(=O)N1CCN(c2ccc(NC(=O)c3cc4ccccc4o3)cc2Cl)CC1	RGS4 pot -8.59
CCc1ccc(CN(C)C(=O)C2CCC(=O)N(Cc3ccccn3)C2)cc1 (stereo unspecified)	none
O=C(COc1ccc(S(=O)(=O)N2CCOCC2)cc1Cl)NCc1ccccn1	none
COc1ccc2c(C(=O)c3ccc(C)cc3)n(Cc3ccc(C(N)=O)cc3)[n+]([O-])c2c1	none (no result: RGS4 pot, RGS4 block)
Cc1ccccc1-c1cc(C(=O)Nc2sc(C)c(C)c2C(N)=O)c2ccccc2n1	RGS4 block 6.2
CCC(=O)N1CCN(c2ccc(NC(=O)c3cc4ccccc4o3)cc2Cl)CC1	RGS4 pot -7.48
CC(C)=CCOc1c2ccoc2cc2oc(=O)ccc12	MrgX1 antag -5.7
O=C(Nc1cccc(Br)c1)c1ccc(CN2CCc3ccccc3C2)cc1	MrgX1 antag -6.1, RGS4 pot -8.8
CC(=O)c1c(C(C)=O)c(C)n(-c2cccc3cccnc23)c1C	none
Clc1ccc(-c2nnc(Sc3nc4ccccc4o3)c3ccccc23)cc1	none
O=C(COC(=O)c1ccco1)Nc1nc2ccc([N+](=O)[O-])cc2s1	none
O=C(Nc1ccnn1C1CCN(C(=O)CCc2ccc(F)cc2)CC1)C1CCOC1 (stereo unspecified)	none
CC1(C)CCCN(C(=O)N2c3ccccc3Sc3ccccc32)C1	RGS4 pot -9.2
CCOC(=O)C1CCN(C(=O)COC(=O)CSc2ccc(C(N)=O)cc2[N+](=O)[O-])CC1	none
COc1ccc(S(=O)(=O)N2CCOCC2)cc1NC(=O)CSc1nnc2c(n1)[nH]c1ccccc12	none
O=c1[nH]c(C2CCCN(S(=O)(=O)c3ccccc3F)C2)nc2c1nnn2Cc1ccccc1Cl (stereo unspecified)	none
OCCOCCn1c(C(CO)Nc2nc(-c3ccccc3Br)cs2)nc2ccccc21 (stereo unspecified)	none
Cc1ccc(C)c(OCC(=O)Nc2nc3ccc([N+](=O)[O-])cc3s2)c1	MrgX1 antag -7.2
CC(C)C(OC(=O)c1cc2sccc2n1C)C(=O)NCC1CCCO1 (stereo unspecified)	none
CC(=O)OCCn1c2nc(=O)[nH]c(=O)c-2nc2cc(C)c(C)cc21	RGS4 pot -7.7
O=C(c1ccco1)N(Cc1ccc([N+](=O)[O-])cc1)c1ccc(Cl)cc1	none
Cc1ccc(S(=O)(=O)Nc2c(Cl)c(Cl)c(O)c3ccccc23)cc1	RGS4 block 5.5
Cc1ccc(N2C(=S)SC3CS(=O)(=O)CC32)cc1 (stereo unspecified)	MrgX1 antag -5.5
O=C(COC(=O)c1ccc(-c2ccc([N+](=O)[O-])cc2)o1)NC(=O)NC1CCCCC1	RGS4 pot -7
CCOC(=O)CN(C(=O)CNC(=O)c1ccco1)C(C(=O)NC1CCCC1)c1ccccc1OCC (stereo unspecified)	MrgX1 antag -5.4
CO/N=C/C(=N\Nc1cc(OC)cc(OC)c1)C(=O)c1ccccc1	MrgX1 antag -5.42
NC1=NC(=O)/C(=C/c2ccc(-c3ccc(S(N)(=O)=O)cc3)o2)S1	MrgX1 antag -4.7
COCCN(CCOC)C(=O)c1cc2sc3ccccc3c2s1	none
O=C1CCCCCCC1Sc1ccccc1[N+](=O)[O-] (stereo unspecified)	MrgX1 allo act 15
Cc1nn(-c2ccccc2)c(N2CCCC2)c1/C=N/Nc1ccc(S(=O)(=O)Nc2ccccc2)cc1[N+](=O)[O-]	MrgX1 antag -5.1
CCOC(=O)c1cc2c(ccn2C)n1Cc1ccccc1Cl	RGS4 pot -7.31
COc1ccc(N/N=C(/C)c2cnnc(-c3ccccc3)n2)cc1	none
C#CCSc1ncc(-c2ccccc2)cn1	MrgX1 antag -7.5
Cc1ccc(S(=O)(=O)N2[C@@H](c3ccccc3F)C(C(=O)O)=CC[C@H]2c2cccc(Cl)c2)cc1	MrgX1 allo act 11 (no result: RGS4 pot, RGS4 block)
CN1OC(Cn2cc(C#N)c(=O)n(C)c2=O)CC1c1ccccc1 (stereo unspecified)	MrgX1 antag -5.8
O=C(CN(C(=O)CCC(=O)Nc1nccs1)c1cccc(F)c1)NCCc1ccccc1	none
O=C(N/N=C/c1ccc(OC(=O)c2ccccc2Cl)cc1)c1cc(O)cc(O)c1	RGS4 pot -7.6
CC(C)c1ccc(/C=N/NC(=O)c2cccc(Cl)c2)cc1	none
O=[N+]([O-])c1ccc2nc(NS(=O)(=O)c3ccccc3[N+](=O)[O-])sc2c1	MrgX1 allo act 10
COc1ccc2ccccc2c1/C=N\NC(=O)c1cccnc1	none
O=C(Nc1nc2ccccc2s1)C1=NN(c2ccccc2)C(=O)CC1	none
O=C(CN1CCN(c2ccc(F)cc2)CC1)c1ccc2c(c1)OCO2	none
Cc1cc(NC(=O)CC2CCCC2)ccc1Br	none
O=C(NC(C(=O)N/N=C/c1cccnc1)c1n[nH]c(=O)c2ccccc12)c1ccccc1 (stereo unspecified)	MrgX1 agonist 36
O=C(CS(=O)(=O)c1ccccc1)c1cc2cc(F)ccc2oc1=O	MrgX1 agonist 61

Compound activity as filed in PubChem BioAssay.
